Results from ChEMBL document CHEMBL3271997, “Reactions of 2-acyloxyisobutyryl halides with nucleosides. 6. Synthesis and biological evaluation of some 3'-acyl derivatives of 2,2'-anhydro-1-(beta-D-arabinofuranosyl)cytosine hydrochloride” (J Med Chem, 1976).
The source made the active and inactive calls. No cut-off for these calls is given here.

Columns and labels:
L1210 [1] = assay: Antitumor activity against mouse L1210 cells allografted in BDF1 mouse assessed as increase in life span at 200 mg/kg, ip administered as single dose 24 hrs post-implantation measured up to 30 days relative to control; type: functional; settings: route intraperitoneal
In short: (§1)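 BDF1 mice inoculated ip with 1-2 × 10⁵ L1210 cells; 24 h later a single ip dose given as solution or suspension in aqueous 0.9% NaCl, 0.4% polysorbate 80, 0.5% low-viscosity sodium carboxymethylcellulose, 0.9% benzyl alcohol. Mice held on normal diet for 30 days. Groups of eight to ten animals; percent increase in life span versus untreated infected controls, with 30-day survivors counted.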

L1210 [2] = assay: Antitumor activity against mouse L1210 cells allografted in BDF1 mouse assessed as survival at 200 mg/kg, ip administered as single dose 24 hrs post-implantation after 30 days; type: functional, organism-based; set-up: dose 200 mg/kg
In short: (§2)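 BDF1 mice were inoculated ip with 1-2 × 10⁵ L1210 cells. After 24 h, one ip dose was given as a solution or suspension in aqueous 0.9% NaCl, 0.4% polysorbate 80, 0.5% low-viscosity Na carboxymethylcellulose and 0.9% benzyl alcohol. Mice were followed for 30 days, with 8-10 per group. The read-out is % increase in life span versus infected controls, plus the count of 30-day survivors.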

HeLa = assay: Cytotoxicity against human HeLa cells after 48 hrs by Coulter counting analysis; type: functional; settings: read-out: ED50 (the source's name)
In short: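 HeLa cells (10⁵) were grown for 2 days at 37° in MEM with 10% bovine serum. The medium was then replaced with fresh medium containing serial compound dilutions. After 48 h, cells were dispersed with 0.02% trypsin and 0.04% versene and counted on a Coulter counter. The result is expressed as ED50 in μg/ml.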

Vaccinia virus = assay: Antiviral activity against Vaccinia virus IHD infected in African green monkey BGM cells after 6 days by plaque reduction assay; type: functional; settings: Orthopoxvirus vaccinia, 144 h, read-out: ED50 (the source's name)
Herpesviridae sp. = assay: Antiviral activity against Herpes simplex virus HF infected in African green monkey BGM cells after 6 days by plaque reduction assay; type: functional; settings: 144 h, read-out: ED50 (the source's name)
In short: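 Quantitative plaque reduction assay. Confluent BGM monolayers were infected with 100-200 pfu of HSV (HF strain) and overlaid with 1.25% agar in MEM with 2.0% bovine serum containing graded compound concentrations. A second overlay with neutral red (1:20000) was added on day 4, and plaques were counted on day 6. ED50, the μM concentration giving 50% plaque reduction, was taken from a probability plot of % inhibition against concentration.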

L1210 [3] = assay: Antitumor activity against mouse L1210 cells allografted in BDF1 mouse assessed as increase in life span at 1000 mg/kg, ip administered as single dose 24 hrs post-implantation measured up to 30 days relative to control; type: functional; settings: route intraperitoneal; in short: as §1
L1210 [4] = assay: Antitumor activity against mouse L1210 cells allografted in BDF1 mouse assessed as survival at 1000 mg/kg, ip administered as single dose 24 hrs post-implantation after 30 days; type: functional, organism-based; set-up: dose 1000 mg/kg; in short: as §2
Mus musculus [5] = assay: Toxicity in BDF1 mouse allografted with mouse L1210 cells assessed as reduction in average life span at 500 mg/kg, ip administered as single dose 24 hrs post-implantation measured up to 30 days relative to control; type: organism-based; set-up: dose 500 mg/kg, route intraperitoneal; settings: in vivo; in short: as §2
Mus musculus [6] = assay: Toxicity in BDF1 mouse allografted with mouse L1210 cells assessed as reduction in average life span at 1000 mg/kg, ip administered as single dose 24 hrs post-implantation measured up to 30 days relative to control; type: organism-based; set-up: dose 1000 mg/kg, route intraperitoneal; settings: in vivo; in short: as §2
Mus musculus [7] = assay: Toxicity in BDF1 mouse allografted with mouse L1210 cells assessed as reduction in survival at 500 mg/kg, ip administered as single dose 24 hrs post-implantation measured up to 30 days relative to control; type: organism-based; set-up: dose 500 mg/kg, route intraperitoneal; settings: in vivo; in short: as §1
Mus musculus [8] = assay: Toxicity in BDF1 mouse allografted with mouse L1210 cells assessed as reduction in survival at 1000 mg/kg, ip administered as single dose 24 hrs post-implantation measured up to 30 days relative to control; type: organism-based; set-up: dose 1000 mg/kg, route intraperitoneal; settings: in vivo; in short: as §1
[9] = system: unidentified influenza virus; assay: Antiviral activity against Influenza virus […] infected in monkey LLC-MK2 cells after 5 days by pulp disk diffusion assay; type: functional, organism-based
In short: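 Pulp disk diffusion screen: LLCMK2 cells infected with 200 pfu influenza Ao/WSN in presence of trypsin; filter paper disk loaded with 50 μg compound; antiviral activity read as diameter of plaque-inhibition zone on day 5.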

L1210 [10] = assay: Antitumor activity against mouse L1210 cells allografted in BDF1 mouse assessed as survival at 500 mg/kg, ip administered as single dose 24 hrs post-implantation after 30 days; type: functional, organism-based; set-up: dose 500 mg/kg; in short: as §2
L1210 [11] = assay: Antitumor activity against mouse L1210 cells allografted in BDF1 mouse assessed as increase in life span at 2000 mg/kg, ip administered as single dose 24 hrs post-implantation measured up to 30 days relative to control; type: functional; settings: route intraperitoneal; in short: as §1
Mus musculus [12] = assay: Toxicity in BDF1 mouse allografted with mouse L1210 cells at 3000 mg/kg, ip; type: organism-based; set-up: dose 3000 mg/kg, route intraperitoneal; settings: in vivo; in short: as §2
BGM = assay: Antiviral activity against Poliovirus type 1 Mahoney infected in African green monkey BGM cells after 5 days by pulp disk diffusion assay; type: functional, cell-based; settings: Human poliovirus 1 Mahoney
In short: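 Pulp disk diffusion screen: BGM African green monkey kidney cells infected with 200 pfu Mahoney type I poliovirus; filter paper disk loaded with 50 μg compound; antiviral activity read as diameter of plaque-inhibition zone on day 5.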

Measles morbillivirus = assay: Antiviral activity against Measles virus infected in African green monkey BGM cells after 5 days by pulp disk diffusion assay; type: functional, organism-based
In short: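 Preliminary pulp disk diffusion screen. BGM cells were infected with 200 pfu of measles virus. A filter paper disk impregnated with 50 μg of compound was applied. Activity was scored as the diameter of the zone of plaque inhibition on day 5.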

L1210 [13] = assay: Antitumor activity against mouse L1210 cells allografted in BDF1 mouse assessed as increase in life span at 500 mg/kg, sc administered 10 days prior to infection relative to control; type: functional; settings: route subcutaneous
In short: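 Single subcutaneous dose given 10 days before infection of mice with L1210 cells; activity expressed as percent increase in life span relative to untreated controls.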

Mus musculus [14] = assay: Toxicity in BDF1 mouse allografted with mouse L1210 cells assessed as reduction in average life span at 200 mg/kg, ip administered as single dose 24 hrs post-implantation measured up to 30 days relative to control; type: organism-based; set-up: dose 200 mg/kg, route intraperitoneal; settings: in vivo; in short: as §2
Mus musculus [15] = assay: Toxicity in BDF1 mouse allografted with mouse L1210 cells assessed as reduction in survival at 200 mg/kg, ip administered as single dose 24 hrs post-implantation measured up to 30 days relative to control; type: organism-based; set-up: dose 200 mg/kg, route intraperitoneal; settings: in vivo; in short: as §1
[16] = Half life in human; type: ADME, organism-based; settings: in vivo

Structure (SMILES)	ILS at 200 mg/kg (L1210 [1])	Activity (L1210 [2])	EC50 (HeLa)	EC50 (Vaccinia virus)	EC50 (Herpesviridae sp.)	also measured
CCCCCC(=O)O[C@H]1[C@@H]2Oc3nc(=N)ccn3[C@@H]2O[C@@H]1CO.Cl	40%	inactive	0.1 µg/mL	0.23 µM	1.55 µM	–
CCC(=O)O[C@H]1[C@@H]2Oc3nc(=N)ccn3[C@@H]2O[C@@H]1CO.Cl	29%	inactive	0.1 µg/mL	0.6 µM	2.55 µM	–
CCCCCCCCCCC(=O)O[C@H]1[C@@H]2Oc3nc(=N)ccn3[C@@H]2O[C@@H]1CO.Cl	87%	inactive	0.06 µg/mL	0.19 µM	0.46 µM	–
Cl.N=c1ccn2c(n1)O[C@H]1[C@H](OC(=O)c3ccccc3)[C@@H](CO)O[C@H]12	17%	inactive	0.2 µg/mL	5.9 µM	8.2 µM	–
CCCCCCCC/C=C\CCCCCCCC(=O)O[C@H]1[C@@H]2Oc3nc(=N)ccn3[C@@H]2O[C@@H]1CO.Cl	72%	inactive	0.08 µg/mL	0.67 µM	1.2 µM	–
CC(=O)O[C@H]1[C@@H]2Oc3nc(=N)ccn3[C@@H]2O[C@@H]1CO.Cl	37%	inactive	0.18 µg/mL	0.73 µM	2.25 µM	ILS at 1000 mg/kg (L1210 [3]): 87%; Activity (L1210 [4]): inactive
CCCCCCCCC(=O)O[C@H]1[C@@H]2Oc3nc(=N)ccn3[C@@H]2O[C@@H]1CO.Cl	33%	inactive	0.05 µg/mL	0.29 µM	0.4 µM	–
CCCCCCCCCCCC(=O)O[C@H]1[C@@H]2Oc3nc(=N)ccn3[C@@H]2O[C@@H]1CO.Cl	40%	inactive	0.1 µg/mL	0.64 µM	0.64 µM	–
CCCCCCCC(=O)O[C@H]1[C@@H]2Oc3nc(=N)ccn3[C@@H]2O[C@@H]1CO.Cl	34%	–	0.1 µg/mL	0.19 µM	0.72 µM	ILS (Mus musculus [5]): -93%; ILS (Mus musculus [6]): -100%; Activity (Mus musculus [7]): Toxic; Activity (Mus musculus [8]): Toxic
CCCC(=O)O[C@H]1[C@@H]2Oc3nc(=N)ccn3[C@@H]2O[C@@H]1CO.Cl	30%	inactive	0.12 µg/mL	0.59 µM	2.05 µM	–
CCCCCCCCCCCCCCCCCCCCCC(=O)O[C@H]1[C@@H]2Oc3nc(=N)ccn3[C@@H]2O[C@@H]1CO.Cl	> 169%	–	0.38 µg/mL	18.5 µM	> 30 µM	ILS at 1000 mg/kg (L1210 [3]): > 240%
CCCCCCCC/C=C\CCCCCCCCCCCC(=O)O[C@H]1[C@@H]2Oc3nc(=N)ccn3[C@@H]2O[C@@H]1CO.Cl	> 269%	–	0.18 µg/mL	30 µM	> 30 µM	–
Cl.N=c1ccn2c(n1)O[C@H]1[C@H](O)[C@@H](CO)O[C@H]12 [ANCITABINE HYDROCHLORIDE]	25%	inactive	0.05 µg/mL	0.41 µM	0.7 µM	Activity [9]: inactive; ILS at 1000 mg/kg (L1210 [3]): 89%; Activity (L1210 [10]): inactive; Activity (L1210 [4]): inactive; ILS at 2000 mg/kg (L1210 [11]): > 151%; Activity (Mus musculus [12]): Toxic; Activity (BGM): inactive; Activity (Measles morbillivirus): inactive
Cl.N=c1ccn2c(n1)O[C@H]1[C@H](OC(=O)Cc3ccccc3)[C@@H](CO)O[C@H]12	33%	inactive	0.07 µg/mL	0.56 µM	0.56 µM	–
C=CCCCCCCCCC(=O)O[C@H]1[C@@H]2Oc3nc(=N)ccn3[C@@H]2O[C@@H]1CO.Cl	38%	inactive	0.05 µg/mL	0.51 µM	1.2 µM	–
CCCCCCCCCCCCCC(=O)O[C@H]1[C@@H]2Oc3nc(=N)ccn3[C@@H]2O[C@@H]1CO.Cl	100%	inactive	0.2 µg/mL	0.34 µM	1.35 µM	ILS at 1000 mg/kg (L1210 [3]): > 280%; Activity (L1210 [4]): Active; ILS at 500 mg/kg (L1210 [13]): 64%
CCCCCCCCCCCCCCCCCCCC(=O)O[C@H]1[C@@H]2Oc3nc(=N)ccn3[C@@H]2O[C@@H]1CO.Cl	> 281%	–	0.22 µg/mL	> 30 µM	> 30 µM	ILS at 1000 mg/kg (L1210 [3]): > 266%; Activity (L1210 [4]): Active
CC(C)C(=O)O[C@H]1[C@@H]2Oc3nc(=N)ccn3[C@@H]2O[C@@H]1CO.Cl	22%	inactive	0.2 µg/mL	1.55 µM	8.8 µM	–
CCCCCCCC/C=C/CCCCCCCC(=O)O[C@H]1[C@@H]2Oc3nc(=N)ccn3[C@@H]2O[C@@H]1CO.Cl	> 162%	–	0.09 µg/mL	0.9 µM	1.9 µM	–
CCCCCCCCCCCCCCCCCC(=O)O[C@H]1[C@@H]2Oc3nc(=N)ccn3[C@@H]2O[C@@H]1CO.Cl	115%	inactive	0.22 µg/mL	1.6 µM	5.45 µM	ILS at 1000 mg/kg (L1210 [3]): > 257%; Activity (L1210 [4]): Active
CCCCCCCCCC(=O)O[C@H]1[C@@H]2Oc3nc(=N)ccn3[C@@H]2O[C@@H]1CO.Cl	35%	inactive	0.2 µg/mL	0.15 µM	1.05 µM	–
CCCCCCC/C=C/C(=O)O[C@H]1[C@@H]2Oc3nc(=N)ccn3[C@@H]2O[C@@H]1CO.Cl	–	–	0.06 µg/mL	0.15 µM	0.21 µM	ILS (Mus musculus [14]): -83%; Activity (Mus musculus [15]): Toxic
CCCCCCCCCCCCCCCC(=O)O[C@H]1[C@@H]2Oc3nc(=N)ccn3[C@@H]2O[C@@H]1CO.Cl	> 191%	–	0.2 µg/mL	1.2 µM	5.5 µM	ILS (Mus musculus [6]): -20%; Activity (Mus musculus [8]): Toxic
Nc1ccn([C@@H]2O[C@H](CO)[C@@H](O)[C@@H]2O)c(=O)n1 [CYTARABINE]	–	–	–	–	–	half-life [16]: 12 min
